# Screens deposited in PubChem by several laboratories.
# HCV NS3 hel inh: blocks Hepatitis C virus NS3 helicase unwinding; actives 0.56% (n = 290,000); inhibition, % at 10.9 µM; NS3 helicase DNA unwinding, Cy5 molecular beacon fluorescence; AID 1800;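 active means inhibition above the mean of all tested compounds plus 3 SD, set per campaign, cut at about 35% in these data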;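 further: 0% = DMSO wells and 100% = thioflavine S control wells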
#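 Control set: DMSO versus 110 µM thioflavine S; Material: NS3 helicase fragment of HCV; Measured by: Cy5 fluorescence at 0 and 60 min, beacon hairpin quenching; Read-out basis: percent inhibition from t60/t0 fluorescence ratio; Times: reaction time 60 min, 25 °C; Repeats: single replicate; Compound dosing: single dose, 10.9 µM nominal final, DMSO 0.8% final.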
# Lipid droplet: modulators of hepatic lipid droplet formation; AID 1656; actives 0.4% (n = 240,000); inhibition, % at 6.5 µM; AML12 mouse hepatocytes, oleate lipid droplets, BODIPY imaging;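 active means lipid droplet intensity inhibited by at least 50%, with more than 500 cells counted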
#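 Test system: AML12 mouse liver cells; schedule: overnight exposure; technique: high-content imaging of BODIPY-stained droplets and DAPI nuclei; read-out: % inhibition of corrected integrated BODIPY droplet signal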
# Tb MetRS inh: blocks T. brucei methionyl-tRNA synthetase activity; purified T. brucei MetRS, ATP depletion, Kinase-Glo luminescence; inhibition, % at 11.9 µM; actives 0.4% (n = 360,000);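 active means inhibition above a per-plate cutoff of the control wells' mean inhibition plus 3 SD, cut at about 5.5% in these data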;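 further: 0% = DMSO wells median and 100% = median of wells with control inhibitor compound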
#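 System: purified T. brucei MetRS enzyme / Detection: Kinase-Glo luciferase luminescence reporting remaining unconsumed ATP / Medium: HEPES buffer with MgCl2, KCl, DTT, spermine, BSA, pyrophosphatase / Replication: singlicate, one well per compound / Evaluation: percent inhibition relative to median high and low control wells / Schedule: 2 h aminoacylation at 25 °C after 15 min preincubation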
# core dimer inh: blocks dimerization of HCV core protein | TR-FRET GST/Flag-core106 dimerization, 1536-well | inhibition, % at 5 µM | actives 0.33% (n = 300,000) | AID 1899;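 active means inhibition above the mean of all tested compounds plus 3 SD, set per screening campaign, cut at about 45% in these data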
#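 Material: GST/Flag-tagged HCV core106 proteins. Incubation: 4 h, 22.5 °C incubation. Read-out basis: inhibition (%) from 671 over 617 nm ratio. Measured by: TR-FRET, excitation 340 nm, emission 617 and 671 nm.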
# NS3 helicase cf: HCV NS3 helicase inhibition, confirmation assay. shares compounds with HCV NS3 hel inh. NS3 helicase DNA unwinding, Cy5 molecular beacon fluorescence. inhibition, % at 10.9 µM. actives 31% (n = 1,600);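 active means inhibition above the mean of all tested compounds plus 3 SD, cutoff set per campaign, cut at about 36% in these data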
# DNA FID counter: counter-screen for HCV NS3 helicase inhibitors: DNA intercalator displacement. shares compounds with HCV NS3 hel inh. DNA fluorescent intercalator displacement, fluorescence. inhibition, % at 7.9 µM. actives 4% (n = 1,600). AID 1945; in the data active means inhibition above about 37%;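 further: 0% = vehicle and 100% = reference compound; higher means more displacement of ethidium bromide from the DNA hairpin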
# DNA FID DR: DNA intercalator displacement in dose response. shares compounds with HCV NS3 hel inh. IC50, µM. 120 tested, under 10 active. fluorescent intercalator displacement from DNA, fluorescence; call rule not given here
# * = called active by the depositor; x = no result given. A selection: hits, their analogues and other compounds. The true share with any hit is near 1.3%.
SMILES,HCV NS3 hel inh,Lipid droplet,Tb MetRS inh,core dimer inh,NS3 helicase cf,DNA FID counter,others
Cc1ccc(NC(=O)CN2C(=O)N/C(=C/c3ccco3)C2=O)cc1,39.0*,x,0.0,53.2*,8.9,6.8,
CCc1ccc(NC(=O)Cc2c(C(=O)O)n(C)c3ccccc23)cc1,37.0*,19.5,0.6,7.7,51.6*,-25.3,
CCCCCCC[N+](CC)(CC)CCCCc1ccc(Cl)cc1,x,x,-0.3,-3.1,x,x,
CC(C)C(C)(C#N)NC(=O)CSc1nc2scc(-c3ccco3)c2c(=O)n1-c1ccccc1 (stereo not drawn),36.4*,x,1.4,37.6,105.2*,4.4,DNA FID DR=>79.4
O=C(CN1C(=O)/C(=C/c2ccco2)SC1=S)Nc1ccc(O)c(C(=O)O)c1,25.2,-14.7,0.9,-5.3,x,x,
NC(=O)c1ccc(NC(=O)C#Cc2ccccc2)cc1,1.1,-8.4,-1.9,3.0,x,x,
CN1CCN(C(c2ccc(C(F)(F)F)cc2)c2cc(Cl)c3cccnc3c2O)CC1 (stereo not drawn),-40.0,-132.6,x,-7.7,x,x,
COC(=O)c1ccccc1NC(=O)CSCC(=O)Nc1ccccc1,-1.3,x,-1.9,1.4,x,x,
Cc1cccc(C)c1OCC(=O)N/N=C/C=C/c1ccco1,7.6,-0.4,-0.6,-9.1,x,x,
O=C(CCc1nc2ccccc2c(=O)[nH]1)Nc1ccc(F)c([N+](=O)[O-])c1,51.6*,-5.5,-0.2,5.1,-11.2,12.6,
CN1CCN(S(=O)(=O)c2ccc(N3CCN(C(c4ccccc4)c4ccccc4)CC3)nc2)CC1,42.5*,1.4,0.0,3.3,8.1,51.3*,
COc1cc(C(O)P(=O)(OCC(C)C)c2ccc(N(C)C)cc2)cc(OC)c1OC (stereo not drawn),-0.7,-3.0,-0.8,4.4,x,x,
Cc1ccc(CNC(=O)CN2C(=O)NC3(CC(C)CC(C)(C)C3)C2=O)cc1 (stereo not drawn),x,x,0.0,x,x,x,
CC(=O)Oc1ccc(C23CC4CC(CC(C4)C2)C3)cc1C(=O)O,40.3*,-12.3,x,7.2,27.8,-26.0,
OC[C@@H]1CN(Cc2ccc(-c3ccccc3)cc2)C[C@H](n2cnc3c(N4CCCC4)ncnc32)O1,x,x,-0.3,x,x,x,
Cc1ccc(NS(=O)(=O)c2ccc3c(c2)CCN3C(=O)CCC(=O)O)cc1Cl,48.0*,17.9,0.2,-4.7,22.9,-29.6,
O=[N+]([O-])c1ccc(N2N=C(c3ccco3)CC2c2ccccc2)cc1 (stereo not drawn),38.2*,x,-0.5,87.4*,17.6,26.2,
COc1cc(/C=C2/SC(=S)N(Cc3ccccc3)C2=O)ccc1OCC(=O)O,37.3*,5.8,-1.1,37.3,35.0,31.8,
COc1ccc(C(=O)O)cc1NC(=S)NC(=O)/C=C/c1ccc(C(C)C)cc1,43.4*,6.1,-0.7,13.1,58.3*,15.7,
Cc1[nH]n(C(N)=S)c(=O)c1N=Nc1cccc(Cl)c1,58.2*,x,-0.1,-6.4,-19.6,16.7,
Cc1ccc(NC(=O)CCC(=O)N/N=C/c2cccs2)cc1C,-2.0,8.0,0.8,-1.7,x,x,
CNc1nc(NCc2ccccc2)c2ccccc2n1,-14.3,12.9,1.9,7.6,x,x,
Oc1ccc(Br)cc1C=Nc1ccc2c3c(cccc13)CC2,48.5*,-9.6,-0.2,-20.5,-5.2,12.4,
COc1ccc(N2C(=O)C3C(C2=O)C(C(=O)c2ccc(Cl)cc2)N2CCCC32)cc1 (stereo not drawn),40.3*,-2.3,0.3,16.6,32.5,-23.6,
CC(C)(C)C(C(Oc1ccc(Cl)cc1)n1cncn1)n1nnnc1C(c1cccc(Cl)c1)N1CCCCC1 (stereo not drawn),39.3*,15.6,x,14.9,-7.8,-30.1,
SMILES,HCV NS3 hel inh,Lipid droplet,Tb MetRS inh,core dimer inh,NS3 helicase cf,DNA FID counter,others
CCOC(=O)Nc1ccc([N+](=O)[O-])cc1OC,42.3*,x,-0.3,3.1,-12.0,-0.4,
CC(C)(C)OC(=O)N1CCc2onc(-c3ccc(N)cc3)c2C1=O,x,x,-1.2,x,x,x,
CC(NC(=O)/C=C/c1ccco1)c1nc2ccccc2n1Cc1c(Cl)cccc1Cl (stereo not drawn),1.0,-0.9,0.3,35.0,x,x,
Cc1ccc(Cn2c(/C=C/c3ccco3)nc3ccccc32)cc1,42.9*,-7.6,-0.3,8.8,-13.1,-1.5,
O=C(NCc1ccccc1Cl)c1ccc2c(c1)SC1=NS(=O)(=O)CCN12,12.9,3.0,-0.2,-0.4,x,x,
CC1CC(=O)c2c(cc3c(-c4c(O)cc(O)c5c(O)c6c(cc45)OC(C)CC6=O)c(O)cc(O)c3c2O)O1 (stereo not drawn),97.8*,20.5,1.6,-19.9,123.1*,72.3*,
CNc1ccc(Br)cc(C(=O)/C=C/c2cccc(OC)c2)c1=O,43.5*,2.4,-0.1,14.4,53.5*,14.7,DNA FID DR=>79.4
CCOC(=O)COc1ccc(/C=C2/C(=O)NN(c3ccc(F)cc3)C2=O)cc1OC,36.0*,0.9,-1.4,-11.3,-4.2,11.0,
COc1ccc(CNC(=O)CCNC(=O)c2ccco2)cc1OC,x,x,-0.4,x,x,x,
COc1ccc(NC(=O)N2CCC(C(=O)c3ccc(F)cc3)CC2)cc1,3.8,x,-0.1,-3.5,x,x,
COc1cccc(C(=O)CC(=O)C(=O)Nc2ccc(C)cc2Cl)c1,63.2*,2.4,-0.6,5.1,21.4,0.6,
CCOc1ccc(CCNC(=O)COC(=O)Cc2ccc(OC)c(OC)c2)cc1OCC,x,x,-0.1,1.0,x,x,
Cn1nnnc1Sc1ncnc2scc(-c3ccc(Br)cc3)c12,x,x,-0.3,x,x,x,
CCCCc1c(C)nc2c(OC)cccc2c1SCC(=O)O,37.0*,-4.0,-0.3,7.6,-1.4,-0.4,
COc1ccc(NC(=O)CN(C)C(=O)Cc2ccc(S(=O)(=O)N3CCOCC3)s2)cc1,x,x,-0.6,7.1,x,x,
CN(C)c1ccc(/C=N/NC2=NS(=O)(=O)c3ccccc32)cc1,39.7*,3.2,-0.7,-30.9,-5.7,-13.6,
Cc1cccc(NC(=O)NNC(=O)c2cc3ccccc3cc2O)c1C,8.6,0.0,0.9,-1.6,x,x,
CCCCC1=CC2=CC(=O)C(C)(OC(=O)C3CCCC3)C(=O)C2=CO1 (stereo not drawn),x,x,-0.3,10.8,x,x,
COc1ccc(/C=N/NC2=NS(=O)(=O)c3ccccc32)cc1,30.9,-18.6,-0.3,2.0,x,x,
CCOc1ccc(NC(=S)NCc2nc3ccccc3[nH]2)cc1,4.9,-10.3,4.4,-2.4,x,x,
COc1ccc(OC)c(NC(=O)c2csc(Cl)c2OC)c1,2.8,x,-1.6,-15.8,x,x,
O=C(O)c1ccc(/C=N/NC(=O)c2cc(-c3ccc4c5c(cccc35)CC4)n[nH]2)cc1,36.9*,0.9,-0.4,33.1,65.3*,-2.1,
O=C(NCc1cccc(C(F)(F)F)c1)c1ccc2sc(C3=C[C@@H](O)[C@@H](O)[C@@H](CO)O3)nc2c1,x,x,0.5,x,x,x,
COc1cc(SSc2cc(OC)cc([N+](=O)[O-])c2N)c(N)c([N+](=O)[O-])c1,28.7,9.3,-0.5,-95.5,6.8,14.9,
